The test system of data set [1] is Mus musculus. The data set is described as follows: In vivo antitumor activity of compound against subaxillary implanted 6C3HED lymphosarcoma implanted in C3H mice at a dose of 150 mg/kg administered perorally twice daily for a period of 8 days; Toxic. It counts as functional, organism-based. Also on record: dose 150 mg/kg. In a few lines: (§1)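 6C3HED lymphosarcoma was carried in C3H mice. Compound was dosed at the stated route and schedule for 8 days (daily, twice daily, or days 1, 3, 5, 7) and tumor growth inhibition was scored against controls. The table value is the lowest dose giving >80% inhibition, or the highest dose tested. Deaths per group were recorded.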

Another data set concerns CCRF-CEM. The data set is described as follows: In vitro cytotoxicity against CCRF-CEM cells. It counts as functional, cell-based. Conditions: Homo sapiens. In a few lines: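 CCRF-CEM cells were grown in culture for 72 h with compound. The value is the concentration that inhibited growth to 50% of control growth.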
In data set [2] the test system is Mus musculus. The data set can be described thus: In vivo antitumor activity of compound against subaxillary implanted 6C3HED lymphosarcoma implanted in C3H mice at a dose of 25 mg/kg administered perorally twice daily for a period of 8 days. Format: functional. Conditions: route oral. In a few lines: (§2)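 Oral dosing twice daily for 8 days in C3H mice bearing 6C3HED lymphosarcoma. Read-out is percent tumor growth inhibition relative to controls, with deaths per group also recorded. The full in vivo protocol is given in an earlier report.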

For data set [3], the system named is Mus musculus. The data set can be described thus: In vivo antitumor activity of compound against subaxillary implanted 6C3HED lymphosarcoma implanted in C3H mice at a dose of 4.0 mg/kg administered intraperitoneally twice daily for a period of 8 days. Format: functional. The following applies: ip, 192 h, route intraperitoneal. In a few lines: as §1
Data set [4] deals with Mus musculus. The data set can be described thus: In vivo antitumor activity of compound against subaxillary implanted 6C3HED lymphosarcoma implanted in C3H mice at a dose of 25 mg/kg administered perorally daily for a period of 8 days. Conditions: 192 h, route oral. Format: functional. In a few lines:
as §1

Data set [5] relates to Mus musculus. The data set is described as follows: In vivo antitumor activity of compound against subaxillary implanted 6C3HED lymphosarcoma implanted in C3H mice at a dose of 150 mg/kg administered perorally daily for a period of 8 days. Format: functional. The following applies: 192 h, route oral. In a few lines:
as §1

Data set [6] is described as follows: Metabolic breakdown to the o-sulfate of p-chloroaniline (2-amino-5-chlorophenyl sulfate) by giving 100 mg/kg oral doses of the compound. Format: ADME, organism-based. Also on record: dose 100 mg/kg, route oral. Conditions: in vivo. In a few lines:
(§3)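 Groups of two to four mice received single 100 mg/kg oral doses of each compound. Urine was pooled over 0-24 h, and the 2-amino-5-chlorophenyl sulfate excreted in 24 h per mouse was quantified as the marker of p-chloroaniline release.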

Data set [7] deals with Mus musculus. The data set can be described thus: In vivo antitumor activity against subaxillary implanted 6C3HED lymphosarcoma implanted in C3H mice at a dose of 150 mg/kg administered perorally twice daily for a period of 8 days. Format: functional. The following applies: route oral, 150 mg/kg. In a few lines: as §1
The nature of data set [8]: % dose converted to 4-(S-amino-N-{[(4-chlorophenyl)amino]carbonyl}sulfonimidoyl)benzoic acid (compound 41). Format: ADME.
Data set [9] deals with Mus musculus. The data set is described as follows: (§4) In vivo antitumor activity of compound against subaxillary implanted 6C3HED lymphosarcoma implanted in C3H mice at a dose of 75 mg/kg administered perorally twice daily for a period of 8 days. Conditions: 192 h, route oral. It counts as functional. In a few lines:
as §1

Data set [10] has as its system Mus musculus. Described as §4. It counts as functional. The following applies: route oral. The gist of the method:
as §2

A short description of data set [11]: % dose converted to 2-amino-5-chlorophenyl sulfate. Format: ADME. The gist of the method:
as §3

≈ marks a conversion by molar mass, not a printed value.

For `N[S+]([O-])(=NC(=O)Nc1ccc(Cl)cc1)c1ccc(C(F)(F)F)cc1` (stereo unspecified), in the data set on Mus musculus [1], the inhibition entry was “Toxic”. For the same compound, the IC50 (in general, the concentration that inhibits the measured activity by half) in the data set with CCRF-CEM was found to be 15.2 µg/mL (≈ 40.2 µM). The Lethality in the data set with Mus musculus [2] amounted to 100%.

As for `Cc1ccc([S+](N)([O-])=NC(=O)Nc2ccc(Cl)cc2)cc1C` (stereo unspecified), the IC50 in the data set with CCRF-CEM was more than 20 µg/mL. Moreover, the inhibition in vivo (in general, the change of the read-out against control, counted positive when it falls) at 4 mg/kg in the data set on Mus musculus [3] came to 97%.

In the data set on CCRF-CEM, `CN[S+]([O-])(=NC(=O)Nc1ccc(Cl)cc1)c1ccc(C)c(C)c1` (stereo unspecified) gave an IC50 of 16.2 µg/mL (≈ 46 µM). This compound also came in with an inhibition in vivo at 25 mg/kg in the data set with Mus musculus [4] of 98%.

In the data set with CCRF-CEM, `CN[S+]([O-])(=NC(=O)Nc1ccc(Cl)cc1)c1ccc(C)cc1` (stereo unspecified) returned a 50% inhibitory concentration (IC50) of more than 20 µg/mL. This compound came in with an inhibition in vivo at 150 mg/kg with Mus musculus [5] of 93%. Further, the Activity in data set [6] was determined as 1.2 µM.

For the compound `Cc1ccc([S+](N)([O-])=NC(=O)Nc2ccc(Cl)cc2)cc1` (single isomer, unassigned; (-)), the Inhibition (in general, the relative decrease from the control value, in per cent) in the data set with Mus musculus [7] turned out to be 100%. The results for the Dose converted in data set [8] and in data set [11] were 18% and 4.7%, respectively. Testing at 75 mg/kg in the data set with Mus musculus [9] gave an inhibition in vivo of 100%. The Activity in data set [6] stood at 0.58 µM. Moreover, the Lethality with Mus musculus [10] was found to be 60%.

Values taken from ChEMBL document CHEMBL1129963, “Sulfonimidamide analogs of oncolytic sulfonylureas” (J Med Chem, 1997).
